# According to ChEMBL document CHEMBL3526053, “Species-dependent uptake of glycylsarcosine but not oseltamivir in Pichia pastoris expressing the rat, mouse, and human intestinal peptide transporter PEPT1” (Drug Metab Dispos, 2012):
# Non-standard residues stand in square brackets, D forms with d. Residues, ends and D or L forms follow the SMILES beside them. Sar = CNCC(=O)O
# T1: Solute carrier family 15 member 1 (Oryctolagus cuniculus, UniProt P36836)
# T1 sequence (P36836 whole entry): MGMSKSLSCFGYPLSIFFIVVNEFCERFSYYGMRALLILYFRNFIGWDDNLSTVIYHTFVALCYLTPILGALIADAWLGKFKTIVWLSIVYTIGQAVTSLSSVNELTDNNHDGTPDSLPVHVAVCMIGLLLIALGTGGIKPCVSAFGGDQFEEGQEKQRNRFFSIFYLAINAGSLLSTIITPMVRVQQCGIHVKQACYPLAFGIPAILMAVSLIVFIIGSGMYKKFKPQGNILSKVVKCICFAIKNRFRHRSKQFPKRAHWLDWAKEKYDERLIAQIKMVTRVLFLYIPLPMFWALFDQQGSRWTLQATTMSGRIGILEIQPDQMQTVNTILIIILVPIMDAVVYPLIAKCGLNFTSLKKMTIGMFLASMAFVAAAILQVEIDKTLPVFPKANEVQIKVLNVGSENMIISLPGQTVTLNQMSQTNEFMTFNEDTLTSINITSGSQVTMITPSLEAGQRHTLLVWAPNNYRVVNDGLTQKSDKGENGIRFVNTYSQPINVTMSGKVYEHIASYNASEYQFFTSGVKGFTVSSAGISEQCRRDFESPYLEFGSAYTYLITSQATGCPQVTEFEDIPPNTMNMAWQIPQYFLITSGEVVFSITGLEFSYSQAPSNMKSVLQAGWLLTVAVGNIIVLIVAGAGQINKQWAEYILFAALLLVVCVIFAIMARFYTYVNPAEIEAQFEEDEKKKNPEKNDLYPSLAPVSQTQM
# What was measured:
# [1] = test system: PEPT1; experiment: Drug uptake in CHO cells expressing pig PEPT1 measured at pH 6; assay type: ADME, cell-based, Sus scrofa; settings: CHO cells expressing pig PEPT1, pH 6
# [2] = test system: PEPT1; experiment: Ratio of Km for human recombinant PEPT1 expressed in Pichia pastoris GS115 to Km for mouse recombinant PEPT1 expressed in Pichia pastoris GS115; assay type: ADME; settings: not told
# [3] = test system: PEPT1; experiment: Drug uptake in Xenopus laevis oocytes expressing sheep PEPT1 measured at pH 5.5 and -60 mV by two-electrode voltage-clamp electrophysiology; assay type: ADME, cell-based, Ovis aries; settings: Xenopus laevis oocytes expressing sheep PEPT1, pH 5.5
# [4] = molecular target: T1, Solute carrier family 15 member 1; experiment: Drug uptake in Xenopus laevis oocytes expressing rabbit PEPT1 measured at pH 5.5 and -60 mV by two-electrode voltage-clamp electrophysiology; assay type: ADME, cell-based
# [5] = test system: PEPT1; experiment: Drug uptake in human HeLa cells expressing monkey PEPT1 measured at pH 6; assay type: ADME, cell-based, Macaca mulatta; settings: rhesus monkey, HeLa cells expressing monkey PEPT1, pH 6
# [6] = test system: PEPT1; experiment: Drug uptake in Xenopus laevis oocytes expressing salmon PEPT1 measured at pH 6.5 and -60 mV by two-electrode voltage-clamp electrophysiology; assay type: ADME, cell-based; settings: salmonidae, Xenopus laevis oocytes expressing salmon PEPT1, pH 6.5
# [7] = Ratio of Km for human recombinant PEPT1 expressed in Pichia pastoris GS115 to Km for rat recombinant PEPT1 expressed in Pichia pastoris GS115; assay type: ADME
# [8] = test system: PEPT1; experiment: Drug uptake in Xenopus laevis oocytes expressing chicken PEPT1 measured at pH 6 and -60 mV by two-electrode voltage-clamp electrophysiology; assay type: ADME, cell-based, Gallus gallus; settings: Xenopus laevis oocytes expressing chicken PEPT1, pH 6
# [9] = test system: PEPT1; experiment: Drug uptake in CHO cells expressing chicken PEPT1 measured at pH 6; assay type: ADME, cell-based, Gallus gallus; settings: CHO cells expressing chicken PEPT1, pH 6
# [10] = substrate: CN(CC(=O)O)C(=O)CN; experiment: Activity at mouse recombinant PEPT1 expressed in Pichia pastoris GS115 after 30s by dual-channel liquid scintillation counting analysis; assay type: ADME
# Outline: (§1)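 [3H]GlySar concentration series 0.005-10 mM, 30-s uptake at 24°C in 100 mM potassium phosphate pH 6.5. Cells come from His+Mut+ GS115 transformants induced 20-24 h in methanol medium. Uptake is normalised to OD600. Data are fitted to Michaelis-Menten plus a first-order nonsaturable term (Kd), weighting unity. Parameters are mean ± SE (n=9).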
# [11] = substrate: CN(CC(=O)O)C(=O)CN; experiment: Drug uptake in Xenopus laevis oocytes expressing mouse PEPT1 measured at pH 5.5 and -60 mV by two-electrode voltage-clamp electrophysiology; assay type: ADME, cell-based
# [12] = substrate: CN(CC(=O)O)C(=O)CN; experiment: Activity at rat recombinant PEPT1 expressed in Pichia pastoris GS115 after 30s by dual-channel liquid scintillation counting analysis; assay type: ADME; outline: as §1
# [13] = substrate: CN(CC(=O)O)C(=O)CN; experiment: Drug uptake in Xenopus laevis oocytes expressing rat PEPT1 measured at pH 6; assay type: ADME, cell-based
# [14] = substrate: CN(CC(=O)O)C(=O)CN; experiment: Activity at human recombinant PEPT1 expressed in Pichia pastoris GS115 after 30s by dual-channel liquid scintillation counting analysis; assay type: ADME; outline: as §1
# [15] = substrate: CN(CC(=O)O)C(=O)CN; experiment: Drug uptake in human HeLa cells expressing human PEPT1 measured at pH 6; assay type: ADME, cell-based
molecule,measurement,setting,value
CN(CC(=O)O)C(=O)CN [GLYCYLSARCOSINE] (H-Gly-[Sar]-OH),Km,[1],940 µM
same,selectivity ratio,[2],2.9
same,Km,[3],610 µM
same,Km,[4],1900 µM
same,Km,[5],350 µM
same,Km,[6],500 µM
same,Ratio,[7],5.4
same,Km,[8],470 µM
same,Km,[9],2600 µM
Solute carrier family 15 member 1 (Mus musculus) (protein) MGMSKSRGCFGYPLSIFFIVVNEFCERFSYYGMRALLVLYFRNFLGWDDNLSTAIYHTFVALCYLTPILGALIADSWLGKFKTIVSLSIVYTIGQAVISVSSINDLTDHDHNGSPDSLPVHVALSMVGLALIALGTGGIKPCVSAFGGDQFEEGQEKQRNRFFSIFYLAINGGSLLSTIITPILRVQQCGIHSQQACYPLAFGVPAALMAVALIVFVLGSGMYKKFQPQGNIMGKVAKCIGFAIKNRFRHRSKAYPKREHWLDWAKEKYDERLISQIKMVTKVMFLYIPLPMFWALFDQQGSRWTLQATTMNGKIGAIEIQPDQMQTVNAILIVIMVPIVDAVVYPLIAKCGFNFTSLKKMTVGMFLASMAFVVAAIVQVEIDKTLPVFPGGNQVQIKVLNIGNNNMTVHFPGNSVTLAQMSQTDTFMTFDIDKLTSINISSSGSPGVTTVAHDFEQGHRHTLLVWNPSQYRVVKDGLNQKPEKGENGIRFVNTLNEMVTIKMSGKVYENVTSHNASGYQFFPSGEKQYTINTTAVAPTCLTDFKSSNLDFGSAYTYVIRRASDGCLEVKEFEDIPPNTVNMALQIPQYFLLTCGEVVFSVTGLEFSYSQAPSNMKSVLQAGWLLTVAVGNIIVLIVAGAGHFPKQWAEYILFASLLLVVCVIFAIMARFYTYINPAEIEAQFDEDEKKKGIGKENPYSSLEPVSQTNM,Km,[10],300 µM
same,Km,[11],750 µM
Solute carrier family 15 member 1 (Rattus norvegicus) (protein) MGMSKSRGCFGYPLSIFFIVVNEFCERFSYYGMRALLVLYFRNFLGWDDDLSTAIYHTFVALCYLTPILGALIADSWLGKFKTIVSLSIVYTIGQAVISVSSINDLTDHDHDGSPNNLPLHVALSMIGLALIALGTGGIKPCVSAFGGDQFEEGQEKQRNRFFSIFYLAINAGSLLSTIITPILRVQQCGIHSQQACYPLAFGVPAALMAVALIVFVLGSGMYKKFQPQGNIMGKVAKCIRFAIKNRFRHRSKAFPKRNHWLDWAKEKYDERLISQIKIMTKVMFLYIPLPMFWALFDQQGSRWTLQATTMTGKIGTIEIQPDQMQTVNAILIVIMVPIVDAVVYPLIAKCGFNFTSLKKMTVGMFLASMAFVVAAIVQVEIDKTLPVFPSGNQVQIKVLNIGNNDMAVYFPGKNVTVAQMSQTDTFMTFDVDQLTSINVSSPGSPGVTTVAHEFEPGHRHTLLVWGPNLYRVVKDGLNQKPEKGENGIRFVSTLNEMITIKMSGKVYENVTSHSASNYQFFPSGQKDYTINTTEIAPNCSSDFKSSNLDFGSAYTYVIRSRASDGCLEVKEFEDIPPNTVNMALQIPQYFLLTCGEVVFSVTGLEFSYSQAPSNMKSVLQAGWLLTVAIGNIIVLIVAEAGHFDKQWAEYVLFASLLLVVCIIFAIMARFYTYINPAEIEAQFDEDEKKKGVGKENPYSSLEPVSQTNM,Km,[12],160 µM
same,Km,[13],240 µM
Solute carrier family 15 member 1 (Homo sapiens) (protein) MGMSKSHSFFGYPLSIFFIVVNEFCERFSYYGMRAILILYFTNFISWDDNLSTAIYHTFVALCYLTPILGALIADSWLGKFKTIVSLSIVYTIGQAVTSVSSINDLTDHNHDGTPDSLPVHVVLSLIGLALIALGTGGIKPCVSAFGGDQFEEGQEKQRNRFFSIFYLAINAGSLLSTIITPMLRVQQCGIHSKQACYPLAFGVPAALMAVALIVFVLGSGMYKKFKPQGNIMGKVAKCIGFAIKNRFRHRSKAFPKREHWLDWAKEKYDERLISQIKMVTRVMFLYIPLPMFWALFDQQGSRWTLQATTMSGKIGALEIQPDQMQTVNAILIVIMVPIFDAVLYPLIAKCGFNFTSLKKMAVGMVLASMAFVVAAIVQVEIDKTLPVFPKGNEVQIKVLNIGNNTMNISLPGEMVTLGPMSQTNAFMTFDVNKLTRINISSPGSPVTAVTDDFKQGQRHTLLVWAPNHYQVVKDGLNQKPEKGENGIRFVNTFNELITITMSGKVYANISSYNASTYQFFPSGIKGFTISSTEIPPQCQPNFNTFYLEFGSAYTYIVQRKNDSCPEVKVFEDISANTVNMALQIPQYFLLTCGEVVFSVTGLEFSYSQAPSNMKSVLQAGWLLTVAVGNIIVLIVAGAGQFSKQWAEYILFAALLLVVCVIFAIMARFYTYINPAEIEAQFDEDEKKNRLEKSNPYFMSGANSQKQM,Km,[14],860 µM
same,Km,[15],290 µM
